Source: ChEMBL document CHEMBL2016444, “Discovery of novel 2-piperidinol-3-(arylsulfonyl)quinoxalines as phosphoinositide 3-kinase α (PI3Kα) inhibitors” (Bioorg Med Chem, 2012)
Active and inactive are the calls of the source. The rule behind the calls is not given here.

Experiments:
HL-60 = assay: Cytotoxicity against human HL60 cells after 72 hrs by MTT assay; type: functional, cell-based; conditions: HL-60, 72 h
Outline: (§1)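 Cells grown in RPMI-1640 with heat-inactivated 10% FBS, penicillin 100 units/mL, streptomycin, 37 °C, 20% O₂, 5% CO₂. Compounds from 10.0 mg/mL DMSO stocks, diluted. Cells plated 24 h, then exposed to a range of concentrations for 72 h; viable cells read by MTT kit per manufacturer's instructions.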

A549 = assay: Cytotoxicity against human A549 cells after 72 hrs by MTT assay; type: functional, cell-based; conditions: A549, 72 h; outline: as §1
[1] = molecular target: T1, Phosphatidylinositol 4,5-bisphosphate 3-kinase catalytic subunit alpha isoform (Homo sapiens, UniProt P42336); assay: Inhibition of PI3Kalpha using diC8-PI(4,5)P2 as substrate after 3 hrs by competitive fluorescence polarization assay
T1 sequence (P42336 whole entry, canonical isoform): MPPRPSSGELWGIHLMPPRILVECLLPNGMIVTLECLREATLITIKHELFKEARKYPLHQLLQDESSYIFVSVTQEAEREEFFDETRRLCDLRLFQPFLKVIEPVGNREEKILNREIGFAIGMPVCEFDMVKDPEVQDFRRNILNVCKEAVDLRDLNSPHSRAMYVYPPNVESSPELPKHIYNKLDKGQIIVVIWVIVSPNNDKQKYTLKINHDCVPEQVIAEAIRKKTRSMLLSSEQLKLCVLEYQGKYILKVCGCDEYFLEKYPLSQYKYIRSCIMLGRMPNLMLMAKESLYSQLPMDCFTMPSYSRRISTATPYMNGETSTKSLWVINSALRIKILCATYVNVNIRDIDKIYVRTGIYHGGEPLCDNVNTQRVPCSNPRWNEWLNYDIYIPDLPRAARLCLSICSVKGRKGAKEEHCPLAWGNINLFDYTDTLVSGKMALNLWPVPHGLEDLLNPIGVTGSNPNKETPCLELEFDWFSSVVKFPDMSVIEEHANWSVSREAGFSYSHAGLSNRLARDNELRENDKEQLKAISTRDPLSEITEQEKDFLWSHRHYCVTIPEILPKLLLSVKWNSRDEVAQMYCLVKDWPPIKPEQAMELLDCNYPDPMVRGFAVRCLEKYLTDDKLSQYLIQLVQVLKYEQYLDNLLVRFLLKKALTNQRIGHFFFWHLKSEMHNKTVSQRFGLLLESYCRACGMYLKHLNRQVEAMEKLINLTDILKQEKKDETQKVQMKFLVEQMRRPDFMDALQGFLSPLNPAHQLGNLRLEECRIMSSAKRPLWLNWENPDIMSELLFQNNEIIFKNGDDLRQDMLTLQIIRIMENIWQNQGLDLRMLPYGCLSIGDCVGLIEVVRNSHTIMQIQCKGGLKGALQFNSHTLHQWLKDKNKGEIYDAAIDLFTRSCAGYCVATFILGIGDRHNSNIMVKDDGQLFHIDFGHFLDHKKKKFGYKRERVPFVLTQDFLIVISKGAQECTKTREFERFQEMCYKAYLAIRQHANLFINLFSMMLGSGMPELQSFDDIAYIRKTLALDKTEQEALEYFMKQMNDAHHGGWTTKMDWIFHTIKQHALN
Outline: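 Competitive fluorescence polarization. Buffer includes MgCl₂ and 10 mM DTT, with diC₈-PI(4,5)P₂ as substrate. Incubated 3 h at room temperature, then quenched with chelators. Phosphoinositide binding protein and a fluorophore-labeled phosphoinositide tracer were added, and samples equilibrated 1 h in the dark before reading.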

KB = assay: Cytotoxicity against human KB cells after 72 hrs by MTT assay; type: functional, cell-based; outline: as §1
HCT-116 = assay: Cytotoxicity against human HCT116 cells after 72 hrs by MTT assay; type: functional, cell-based; conditions: HCT-116, 72 h; outline: as §1
PC-3 = assay: Cytotoxicity against human PC3 cells after 72 hrs by MTT assay; type: functional, cell-based; conditions: PC-3, 72 h; outline: as §1
[2] = molecular target: T1, Phosphatidylinositol 4,5-bisphosphate 3-kinase catalytic subunit alpha isoform; assay: Inhibition of PI3Kalpha-mediated AKT Ser473 phosphorylation in human PC3 cells at 10 uM after 3 hrs by Western blot analysis; type: cell-based; conditions: PC-3
Outline: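 PC3 cells exposed to compound for 3 h. Lysates run on SDS–PAGE and probed for pAkt Ser473 by Western blot, with actin as internal control.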

[3] = molecular target: T1, Phosphatidylinositol 4,5-bisphosphate 3-kinase catalytic subunit alpha isoform; assay: Ratio of IC50 for WR1 to compound IC50 for PI3Kalpha using diC8-PI(4,5)P2 as substrate after 3 hrs by competitive fluorescence polarization assay

O=S(=O)(c1ccccc1)c1nc2ccccc2nc1N1CCc2ccccc2C1
IC50 (HL-60): 0.88 µM | IC50 (A549): 19.8 µM | IC50 [1]: > 50 µM | IC50 (KB): 26.3 µM | IC50 (HCT-116): 18.7 µM | IC50 (PC-3): 5.01 µM

COc1ccc(S(=O)(=O)c2nc3ccccc3nc2N2CCc3ccccc3C2)cc1
IC50 (HL-60): 3.69 µM | IC50 (A549): > 50 µM | IC50 (KB): > 50 µM | IC50 (HCT-116): 22.1 µM | IC50 (PC-3): > 50 µM

Cc1ccc(S(=O)(=O)c2nc3ccccc3nc2N2CCc3ccccc3C2)cc1
IC50 (HL-60): 3.61 µM | IC50 (A549): > 50 µM | IC50 (KB): 32.1 µM | IC50 (HCT-116): 39 µM | IC50 (PC-3): 22.4 µM

O=S(=O)(c1ccc(Br)cc1)c1nc2ccccc2nc1N1CCC(O)CC1
IC50 (HL-60): 0.34 µM | inhibition [2]: Active | IC50 (A549): 0.95 µM | IC50 [1]: 0.025 µM | IC50 (KB): 2.32 µM | IC50 (HCT-116): 1.65 µM | IC50 (PC-3): 2.02 µM

O=S(=O)(c1ccc(Br)cc1)c1nc2ccccc2nc1N1CCCC(O)C1 (stereo unspecified)
IC50 (HL-60): 3.43 µM | IC50 (A549): 2.1 µM | IC50 (KB): 3.72 µM | IC50 (HCT-116): 2.11 µM | IC50 (PC-3): 3.69 µM

O=S(=O)(c1ccccc1)c1nc2ccccc2nc1N1CCC(O)CC1
IC50 (HL-60): 2.9 µM | Ratio IC50 [3]: 6 | IC50 (A549): 2.06 µM | IC50 [1]: 0.079 µM | IC50 (KB): 5.36 µM | IC50 (HCT-116): 1.87 µM | IC50 (PC-3): 4.98 µM

O=S(=O)(c1ccc(F)cc1)c1nc2ccccc2nc1N1CCCC(O)C1 (stereo unspecified)
IC50 (HL-60): 2.62 µM | IC50 (A549): 8.17 µM | IC50 (KB): 18.3 µM | IC50 (HCT-116): 5.5 µM | IC50 (PC-3): 2.13 µM

O=S(=O)(c1ccc(F)cc1)c1nc2ccccc2nc1N1CCc2ccccc2C1
IC50 (HL-60): 4.08 µM | IC50 (A549): 22.9 µM | IC50 (KB): 35.4 µM | IC50 (HCT-116): 16.6 µM | IC50 (PC-3): 9.23 µM

Cc1ccc(S(=O)(=O)c2nc3ccccc3nc2N2CCCC(O)C2)cc1 (stereo unspecified)
IC50 (HL-60): 6.08 µM | IC50 (A549): 1.35 µM | IC50 (KB): 6.08 µM | IC50 (HCT-116): 3.27 µM | IC50 (PC-3): 5.33 µM

O=S(=O)(c1ccccc1)c1nc2ccccc2nc1N1CCCC(O)C1 (stereo unspecified)
IC50 (HL-60): 3.02 µM | IC50 (A549): 0.31 µM | IC50 (KB): 3.59 µM | IC50 (HCT-116): 1.39 µM | IC50 (PC-3): 2.1 µM

COc1ccc(S(=O)(=O)c2nc3ccccc3nc2N2CCC(O)CC2)cc1
IC50 (HL-60): 3.23 µM | IC50 (A549): 5.11 µM | IC50 (KB): 8.06 µM | IC50 (HCT-116): 4.69 µM | IC50 (PC-3): 9.73 µM

O=S(=O)(c1ccc(Br)cc1)c1nc2ccccc2nc1N1CCCC1
IC50 (HL-60): 6.07 µM | IC50 (A549): > 50 µM | IC50 (KB): > 50 µM | IC50 (HCT-116): 37.7 µM | IC50 (PC-3): > 50 µM

Cc1ccc(S(=O)(=O)c2nc3ccccc3nc2N2CCC(O)CC2)cc1
IC50 (HL-60): 4.05 µM | IC50 (A549): 4.02 µM | IC50 (KB): 6.14 µM | IC50 (HCT-116): 5.44 µM | IC50 (PC-3): 9.52 µM

O=S(=O)(c1ccc(F)cc1)c1nc2ccccc2nc1N1CCC(O)CC1
IC50 (HL-60): 1.45 µM | IC50 (A549): 20.2 µM | IC50 (KB): 9.58 µM | IC50 (HCT-116): 1.34 µM | IC50 (PC-3): 2.01 µM

O=S(=O)(c1ccccc1)c1nc2ccccc2nc1N1CCCC1
IC50 (HL-60): 3.46 µM | IC50 (A549): 34.8 µM | IC50 [1]: 21.8 µM | IC50 (KB): 35.8 µM | IC50 (HCT-116): 24.2 µM | IC50 (PC-3): 20.8 µM

O=S(=O)(c1ccc(Br)cc1)c1nc2ccccc2nc1N1CCc2ccccc2C1
IC50 (HL-60): 2.61 µM | IC50 (A549): > 50 µM | IC50 (KB): > 50 µM | IC50 (HCT-116): > 50 µM | IC50 (PC-3): > 50 µM

COc1ccc(S(=O)(=O)c2nc3ccccc3nc2N2CCCC(O)C2)cc1 (stereo unspecified)
IC50 (HL-60): 3.05 µM | IC50 (A549): 2.18 µM | IC50 (KB): 2.12 µM | IC50 (HCT-116): 3.52 µM | IC50 (PC-3): 3.41 µM

Cc1ccc(S(=O)(=O)c2nc3ccccc3nc2N2CCCC2)cc1
IC50 (HL-60): 9.72 µM | IC50 (A549): > 50 µM | IC50 (KB): > 50 µM | IC50 (HCT-116): > 50 µM | IC50 (PC-3): > 50 µM

COc1ccc(S(=O)(=O)c2nc3ccccc3nc2N2CCCC2)cc1
IC50 (HL-60): 16 µM | IC50 (A549): > 50 µM | IC50 (KB): > 50 µM | IC50 (HCT-116): > 50 µM | IC50 (PC-3): > 50 µM

O=S(=O)(c1ccc(F)cc1)c1nc2ccccc2nc1N1CCCC1
IC50 (HL-60): 12.8 µM | IC50 (A549): 31.1 µM | IC50 (KB): 30.1 µM | IC50 (HCT-116): 20.6 µM | IC50 (PC-3): 12.4 µM

O=S(=O)(c1ccccc1)c1nc2ccccc2nc1N1CCOCC1
IC50 (HL-60): 4.47 µM | IC50 (A549): 12.6 µM | IC50 [1]: 0.44 µM | IC50 (HCT-116): 5.35 µM | IC50 (PC-3): 18.9 µM
